Results taken from ChEMBL document CHEMBL4689842, “EUbOPEN Chemogenomics Library wave 1” (2021).
Values joined by “and” are separate entries in the source; they are usually repeats but may differ in a detail not shown here. Equal entries are not always repeated.

Tested on: HEK-293T
Test: Multiplex assay against HEK293T;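 on Population Tubulin-Different-Phenotype (%): share of the cells with healthy nuclei that show this phenotype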
Type: toxicity, cell-based
Conditions: human
Method in brief: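 Imaging took place on a CQ1 microscope at 37°C and 5% CO2 once compound had been added to live cells stained at seeding with Hoechst33342, BioTracker Green Microtubule Cytoskeleton Dye, MitoTracker Red and Annexin V Alexa Fluor 680. CellPathfinder machine-learning gating classed cells as Hoechst high-intensity objects or normal cells, classed normal cells as having healthy, pyknosed or fragmented nuclei, and classed pyknosed cells as mitotic or apoptotic. Tubulin, mitochondrial-mass and membrane-permeability phenotypes are per cents of the healthy-nucleus cells.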

[1] = 12 h, 10 µM, compound concentration 10 uM, replicate 1
[2] = 12 h, 10 µM, compound concentration 10 uM, replicate 2
[3] = 24 h, 10 µM, compound concentration 10 uM, replicate 1
[4] = 24 h, 10 µM, compound concentration 10 uM, replicate 2
[5] = 12 h, 1 µM, compound concentration 1 uM, replicate 1
[6] = 12 h, 1 µM, compound concentration 1 uM, replicate 2
[7] = 24 h, 1 µM, compound concentration 1 uM, replicate 1
[8] = 24 h, 1 µM, compound concentration 1 uM, replicate 2
[9] = 48 h, 1 µM, compound concentration 1 uM, replicate 1
[10] = 48 h, 1 µM, compound concentration 1 uM, replicate 2
[11] = 48 h, 10 µM, compound concentration 10 uM, replicate 1
[12] = 48 h, 10 µM, compound concentration 10 uM, replicate 2

Q: What does the source list for `O=C(NCCN1CCOCC1)c1ccc2c(c1)C(=O)c1ccc(Nc3ccc(F)c(NC(=O)c4ccccc4)c3)cc1CC2` [FS-694]?
A: Population Apoptotic (%) [1]: 34%; Population Fragmented Nuclei (%) [1]: 35% and 16%; Population Healthy Nuclei (%) [1]: 29% and 54%; Population Membrane Permeable-Phenotype (%) [1]: 32% and 21%; Population Mitochondria Different-Phenotype (%) [1]: 12% and 9%; Population Mitotic Cells (%) [1]: 65%; Population Normal (%) [1]: 41% and 85%; Population Pyknosed Nuclei (%) [1]: 35% and 29%; Population Tubulin-Different-Phenotype (%) [1]: 30% and 33%; Total Cell Count [1]: 1239 and 557; Population Apoptotic (%) [2]: 28% and 16%; Population Fragmented Nuclei (%) [2]: 3% and 4%; Population Healthy Nuclei (%) [2]: 69% and 85%; Population Membrane Permeable-Phenotype (%) [2]: 15% and 11%; Population Mitochondria Different-Phenotype (%) [2]: 47% and 23%; Population Mitotic Cells (%) [2]: 71% and 83%; Population Normal (%) [2]: 76% and 96%; Population Pyknosed Nuclei (%) [2]: 26% and 9%; Population Tubulin-Different-Phenotype (%) [2]: 97% and 66%; Total Cell Count [2]: 1142 and 1356; Population Apoptotic (%) [3]: 48% and 24%; Population Membrane Permeable-Phenotype (%) [3]: 31% and 22%; Population Mitochondria Different-Phenotype (%) [3]: 14% and 8%; Population Mitotic Cells (%) [3]: 51% and 75%; Population Normal (%) [3]: 43% and 89%; Population Pyknosed Nuclei (%) [3]: 34% and 16%; Population Tubulin-Different-Phenotype (%) [3]: 18% and 51%; Total Cell Count [3]: 1331 and 564; Population Fragmented Nuclei (%) [4]: 5%; Population Healthy Nuclei (%) [4]: 85% and 58%; Population Mitotic Cells (%) [4]: 90% and 60%; Population Normal (%) [4]: 95% and 69%; Population Tubulin-Different-Phenotype (%) [4]: 70% and 96%; Total Cell Count [4]: 1983 and 1283

Q: How did the “Population Apoptotic (%)” value [5] turn out when `CN1CCC[C@@H]1CCO[C@](C)(c1ccccc1)c1ccc(Cl)cc1.O=C(O)/C=C/C(=O)O` [CLEMASTINE FUMARATE] was run?
A: 56%

Q: And the “Population Fragmented Nuclei (%)” value [5]?
A: 10%

Q: And the “Population Healthy Nuclei (%)” value [5]?
A: 23%

Q: And the “Population Hoechst High Intensity Objects (%)” value [5]?
A: 9%

Q: And the “Population Membrane Permeable-Phenotype (%)” value [5]?
A: 5%

Q: And the “Population Mitochondria Different-Phenotype (%)” value [5]?
A: 96%

Q: What about the “Population Mitotic Cells (%)” value [5] of the same compound?
A: 43%

Q: And the “Population Normal (%)” value [5]?
A: 90%

Q: And the “Population Pyknosed Nuclei (%)” value [5]?
A: 65%

Q: What about the “Population Tubulin-Different-Phenotype (%)” value [5] of the same compound?
A: 78%

Q: And the “Total Cell Count” value [5]?
A: 278

Q: And the “Population Apoptotic (%)” value [6]?
A: 25%

Q: And the “Population Fragmented Nuclei (%)” value [6]?
A: 4%

Q: And the “Population Healthy Nuclei (%)” value [6]?
A: 32%

Q: What about the “Population Hoechst High Intensity Objects (%)” value [6] of the same compound?
A: 3%

Q: What about the “Population Membrane Permeable-Phenotype (%)” value [6] of the same compound?
A: 13%

Q: What about the “Population Mitochondria Different-Phenotype (%)” value [6] of the same compound?
A: 48%

Q: And the “Population Mitotic Cells (%)” value [6]?
A: 75%

Q: And the “Population Normal (%)” value [6]?
A: 96%

Q: What about the “Population Pyknosed Nuclei (%)” value [6] of the same compound?
A: 62%

Q: And the “Population Tubulin-Different-Phenotype (%)” value [6]?
A: 52%

Q: What about the “Total Cell Count” value [6] of the same compound?
A: 217

Q: And the “Population Apoptotic (%)” value [1]?
A: 92%

Q: And the “Population Fragmented Nuclei (%)” value [1]?
A: 14%

Q: What about the “Population Healthy Nuclei (%)” value [1] of the same compound?
A: 17%

Q: And the “Population Hoechst High Intensity Objects (%)” value [1]?
A: 18%

Q: And the “Population Membrane Permeable-Phenotype (%)” value [1]?
A: 6%

Q: And the “Population Mitochondria Different-Phenotype (%)” value [1]?
A: 100%

Q: What about the “Population Mitotic Cells (%)” value [1] of the same compound?
A: 7%

Q: And the “Population Normal (%)” value [1]?
A: 81%

Q: What about the “Population Pyknosed Nuclei (%)” value [1] of the same compound?
A: 67%

Q: And the “Population Tubulin-Different-Phenotype (%)” value [1]?
A: 93%

Q: And the “Total Cell Count” value [1]?
A: 209

Q: What about the “Population Apoptotic (%)” value [2] of the same compound?
A: 85%

Q: What about the “Population Fragmented Nuclei (%)” value [2] of the same compound?
A: 6%

Q: And the “Population Healthy Nuclei (%)” value [2]?
A: 15%

Q: What about the “Population Hoechst High Intensity Objects (%)” value [2] of the same compound?
A: 6%

Q: And the “Population Membrane Permeable-Phenotype (%)” value [2]?
A: 4%

Q: And the “Population Mitochondria Different-Phenotype (%)” value [2]?
A: 96%

Q: What about the “Population Mitotic Cells (%)” value [2] of the same compound?
A: 14%

Q: And the “Population Normal (%)” value [2]?
A: 93%

Q: And the “Population Pyknosed Nuclei (%)” value [2]?
A: 78%

Q: And the “Population Tubulin-Different-Phenotype (%)” value [2]?
A: 92%

Q: What about the “Total Cell Count” value [2] of the same compound?
A: 172

Q: What about the “Population Apoptotic (%)” value [7] of the same compound?
A: 59%

Q: And the “Population Fragmented Nuclei (%)” value [7]?
A: 12%

Q: What about the “Population Healthy Nuclei (%)” value [7] of the same compound?
A: 18%

Q: And the “Population Hoechst High Intensity Objects (%)” value [7]?
A: 21%

Q: What about the “Population Membrane Permeable-Phenotype (%)” value [7] of the same compound?
A: 0%

Q: And the “Population Mitochondria Different-Phenotype (%)” value [7]?
A: 95%

Q: What about the “Population Mitotic Cells (%)” value [7] of the same compound?
A: 40%

Q: And the “Population Normal (%)” value [7]?
A: 78%

Q: And the “Population Pyknosed Nuclei (%)” value [7]?
A: 68%

Q: And the “Population Tubulin-Different-Phenotype (%)” value [7]?
A: 63%

Q: What about the “Total Cell Count” value [7] of the same compound?
A: 274

Q: And the “Population Apoptotic (%)” value [8]?
A: 42%

Q: What about the “Population Fragmented Nuclei (%)” value [8] of the same compound?
A: 7%

Q: What about the “Population Healthy Nuclei (%)” value [8] of the same compound?
A: 60%

Q: What about the “Population Hoechst High Intensity Objects (%)” value [8] of the same compound?
A: 1%

Q: What about the “Population Membrane Permeable-Phenotype (%)” value [8] of the same compound?
A: 4%

Q: And the “Population Mitochondria Different-Phenotype (%)” value [8]?
A: 56%

Q: What about the “Population Mitotic Cells (%)” value [8] of the same compound?
A: 57%

Q: What about the “Population Normal (%)” value [8] of the same compound?
A: 98%

Q: What about the “Population Pyknosed Nuclei (%)” value [8] of the same compound?
A: 32%

Q: What about the “Population Tubulin-Different-Phenotype (%)” value [8] of the same compound?
A: 60%

Q: And the “Total Cell Count” value [8]?
A: 273

Q: What about the “Population Fragmented Nuclei (%)” value [3] of the same compound?
A: 15%

Q: And the “Population Healthy Nuclei (%)” value [3]?
A: 11%

Q: And the “Population Hoechst High Intensity Objects (%)” value [3]?
A: 23%

Q: And the “Population Membrane Permeable-Phenotype (%)” value [3]?
A: 0%

Q: What about the “Population Mitochondria Different-Phenotype (%)” value [3] of the same compound?
A: 100%

Q: And the “Population Normal (%)” value [3]?
A: 76%

Q: And the “Population Pyknosed Nuclei (%)” value [3]?
A: 72%

Q: And the “Population Tubulin-Different-Phenotype (%)” value [3]?
A: 94%

Q: And the “Total Cell Count” value [3]?
A: 211

Q: What about the “Population Apoptotic (%)” value [4] of the same compound?
A: 92%

Q: And the “Population Fragmented Nuclei (%)” value [4]?
A: 4%

Q: And the “Population Healthy Nuclei (%)” value [4]?
A: 20%

Q: What about the “Population Hoechst High Intensity Objects (%)” value [4] of the same compound?
A: 6%

Q: And the “Population Membrane Permeable-Phenotype (%)” value [4]?
A: 6%

Q: And the “Population Mitochondria Different-Phenotype (%)” value [4]?
A: 93%

Q: What about the “Population Mitotic Cells (%)” value [4] of the same compound?
A: 7%

Q: And the “Population Normal (%)” value [4]?
A: 93%

Q: And the “Population Pyknosed Nuclei (%)” value [4]?
A: 74%

Q: And the “Population Tubulin-Different-Phenotype (%)” value [4]?
A: 93%

Q: And the “Total Cell Count” value [4]?
A: 159

Q: What about the “Population Apoptotic (%)” value [9] of the same compound?
A: 66%

Q: And the “Population Fragmented Nuclei (%)” value [9]?
A: 21%

Q: And the “Population Healthy Nuclei (%)” value [9]?
A: 11%

Q: And the “Population Hoechst High Intensity Objects (%)” value [9]?
A: 23%

Q: And the “Population Membrane Permeable-Phenotype (%)” value [9]?
A: 4%

Q: What about the “Population Mitochondria Different-Phenotype (%)” value [9] of the same compound?
A: 88%

Q: And the “Population Mitotic Cells (%)” value [9]?
A: 33%

Q: What about the “Population Normal (%)” value [9] of the same compound?
A: 76%

Q: And the “Population Pyknosed Nuclei (%)” value [9]?
A: 66%

Q: What about the “Population Tubulin-Different-Phenotype (%)” value [9] of the same compound?
A: 72%

Q: What about the “Total Cell Count” value [9] of the same compound?
A: 276

Q: And the “Population Apoptotic (%)” value [10]?
A: 21%

Q: And the “Population Fragmented Nuclei (%)” value [10]?
A: 4%

Q: What about the “Population Healthy Nuclei (%)” value [10] of the same compound?
A: 81%

Q: What about the “Population Hoechst High Intensity Objects (%)” value [10] of the same compound?
A: 1%

Q: And the “Population Membrane Permeable-Phenotype (%)” value [10]?
A: 5%

Q: What about the “Population Mitochondria Different-Phenotype (%)” value [10] of the same compound?
A: 29%

Q: What about the “Population Mitotic Cells (%)” value [10] of the same compound?
A: 78%

Q: What about the “Population Normal (%)” value [10] of the same compound?
A: 98%

Q: And the “Population Pyknosed Nuclei (%)” value [10]?
A: 13%

Q: What about the “Population Tubulin-Different-Phenotype (%)” value [10] of the same compound?
A: 60%

Q: What about the “Total Cell Count” value [10] of the same compound?
A: 406

Q: And the “Population Apoptotic (%)” value [11]?
A: 86%

Q: And the “Population Fragmented Nuclei (%)” value [11]?
A: 24%

Q: And the “Population Healthy Nuclei (%)” value [11]?
A: 1%

Q: And the “Population Hoechst High Intensity Objects (%)” value [11]?
A: 23%

Q: What about the “Population Membrane Permeable-Phenotype (%)” value [11] of the same compound?
A: 0%

Q: And the “Population Mitochondria Different-Phenotype (%)” value [11]?
A: 100%

Q: And the “Population Mitotic Cells (%)” value [11]?
A: 13%

Q: What about the “Population Normal (%)” value [11] of the same compound?
A: 76%

Q: And the “Population Pyknosed Nuclei (%)” value [11]?
A: 73%

Q: And the “Population Tubulin-Different-Phenotype (%)” value [11]?
A: 66%

Q: And the “Total Cell Count” value [11]?
A: 230

Q: What about the “Population Apoptotic (%)” value [12] of the same compound?
A: 97%

Q: What about the “Population Fragmented Nuclei (%)” value [12] of the same compound?
A: 14%

Q: What about the “Population Healthy Nuclei (%)” value [12] of the same compound?
A: 15%

Q: And the “Population Hoechst High Intensity Objects (%)” value [12]?
A: 8%

Q: What about the “Population Membrane Permeable-Phenotype (%)” value [12] of the same compound?
A: 8%

Q: And the “Population Mitochondria Different-Phenotype (%)” value [12]?
A: 83%

Q: And the “Population Mitotic Cells (%)” value [12]?
A: 2%

Q: What about the “Population Normal (%)” value [12] of the same compound?
A: 91%

Q: And the “Population Pyknosed Nuclei (%)” value [12]?
A: 69%

Q: What about the “Population Tubulin-Different-Phenotype (%)” value [12] of the same compound?
A: 75%

Q: What about the “Total Cell Count” value [12] of the same compound?
A: 168
